Only some compounds are listed: those with a hit (about 1.8% of all), similar ones and a draw of the others.
EBNA-1 inhibitor: blocks EBNA-1 binding to DNA. EBNA-1 DNA binding, fluorescence polarization. actives 0.34% (n = 300,000). inhibition, % at 14.8 µM; in the data active = inhibition above about 28%
Apaf1 inhib: human Apaf-1 inhibition; inhibition, % at 20 µM; actives 0.71% (n = 330,000); reconstituted apoptosome caspase-3 activity, DEVD-Rh110 fluorescence; O14727; active = inhibition of at least 40% at 20 µM
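Material: reconstituted apoptosome with Apaf-1, cytochrome c, caspase-9, procaspase-3, dATP. Technique: Rh110 fluorescence intensity. Buffer or medium: pH 7.5 Hepes buffer with CHAPS, BSA, DTT. Times: 30 min plus 50 min, RT.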
ZTA counter: blocks Epstein-Barr virus ZTA, an EBNA-1 counter-screen; ZTA-DNA binding, fluorescence polarization; inhibition, % at 11 µM; actives 0.15% (n = 320,000); AID 2234; in the data active = inhibition above about 33%
procasp7 counter: activates human procaspase-7, counter-screen for procaspase-3 activators; recombinant procaspase-7, Ac-DEVD-pNA absorbance 405 nm; D23A/D198A/D206A triple mutant, cannot self-cleave; scale: DMSO 0, 5 µM enzyme 100; actives 0.093% (n = 330,000); activation, % at 8.5 µM;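 active = percent activation above the screen-wide mean plus 3 SD, cut at about 25% in these data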
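Assay system – Uncleavable procaspase-7 mutant enzyme · Quantity – 2 µM procaspase-7 mutant as dispensed · Times – 1 h preincubation, 2 h reaction · Dosing – single nominal 8.5 µM compound dose, 0.8% DMSO final · Buffer or medium – Zinc-free 50 mM HEPES buffer, pH 7.4, with NaCl and Triton X-100 · Detection – Epi-absorbance of released pNA at 405 nm, two timepoints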
proCasp3 act: procaspase-3 (human) activation. activation, % at 8.5 µM. AID 463141. recombinant procaspase-3 D3A, Ac-DEVD-pNA absorbance 405 nm. actives 0.11% (n = 330,000). P42574;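 active = activation above the mean of all tested compounds plus 3 SD, cut at about 21% in these data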
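Assay system: Procaspase-3 D3A mutant, all three cleavage aspartates alanine. Buffer or medium: Zinc-free HEPES saline buffer with Triton X-100. Times: 1 h compound preincubation, 2 h substrate hydrolysis at 25 °C. Measured by: 405 nm absorbance of p-nitroaniline, reads at 0 and 120 min. Read-out basis: percent activation relative to control range. Replicates: singlicate.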
GSTO1 inh: counter-screen for RBBP9 inhibitors: inhibitors of human GSTO1; actives 1.1% (n = 300,000); inhibition, % at 5.96 µM; P78417; recombinant GSTO1, activity-based probe fluorescence polarization;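 active = inhibition above the campaign mean inhibition plus 3 SD, cut at about 35% in these data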
GSTO1 inh conf: confirmation of human GSTO1 inhibitors; shares compounds with GSTO1 inh; recombinant GSTO1, probe fluorescence polarization; inhibition, % at 5.96 µM; actives 54% (n = 2,400); AID 2176;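 active = inhibition above the primary screen's cutoff, its mean inhibition plus 3 SD, cut at about 35% in these data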;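 note: loss of polarization as inhibitors block binding of rhodamine sulfonate ester activity probe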
GSTO1 ABPP inh: inhibitors of recombinant human GSTO1; inhibition, % at 1 µM; actives 30% (n = 130); gel ABPP SE-Rh probe fluorescence; shares compounds with GSTO1 inh;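 active = inhibition of the enzyme GSTO1 above about 75%, limit read from the data; inactive = inhibition below that limit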
A number is an active result; n = inactive; x = not tested or not shown.

SMILES | EBNA-1 inhibitor | Apaf1 inhib | ZTA counter | procasp7 counter | proCasp3 act | GSTO1 inh | GSTO1 inh conf | others
CC1=CC(C)(C)N(C(=O)CCl)c2ccccc21 | n | n | n | n | n | 65 | 58 | GSTO1 ABPP inh=n
CC(=O)Oc1cc2cccc(OC(C)=O)c(=O)c2c(OC(C)=O)c1OC(C)=O | n | n | n | n | n | 67 | 55
COc1ccc(-n2nc3c(c2NC(=O)CCl)CSC3)cc1 | n | n | n | n | n | 88 | 92
CCCCCCCN(C(=O)CCl)c1ccccc1C | n | n | n | n | n | 101 | 96 | GSTO1 ABPP inh=n
CCN(C[C@H]1N[C@@](CC)(C(=O)OC)[C@H]2C(=O)N(C)C(=O)[C@@H]12)S(=O)(=O)c1ccc(OC(F)(F)F)cc1 | x | n | x | n | n | x | x
CC(=O)Nc1ccc(Sc2ccccc2C(=O)O)cn1 | n | n | n | n | n | 44 | n
CCOc1cccc(CNc2ccc(O)cc2)c1OCc1ccc(Cl)cc1 | n | n | n | n | n | 76 | n
CC(CCc1ccccc1)NC(=O)COC(=O)C1CCC(C(C)(C)C)CC1 (configuration not stated) | n | n | n | n | n | 42 | n
Cc1ccc(-c2csc3ncn(CC#N)c(=O)c23)cc1C | n | n | n | n | n | 39 | n
C=CCn1c(SCC(=O)c2ccc(O)c(O)c2)nnc1-c1cccc(C)c1 | x | n | n | n | n | x | x
COc1ccc(CCNC(=O)c2ccc3nc(-c4ccco4)c(-c4ccco4)nc3c2)cc1OC | n | 56 | n | n | n | 39 | n
CCOc1ccc(CNc2ccc(N3CCCC3)cc2)cc1 | 79 | n | 86 | n | n | 66 | 55
O=C(O)C1=NN(c2ccccc2)C(=O)C1 | n | n | n | n | n | 48 | n
O=C1OCCN1C(=O)[C@H]1[C@H](c2ccc(F)cc2)C(c2ccccc2)=NN1c1ccccc1 | x | n | x | n | n | x | x
CNC(=S)N/N=C/c1ccc(-c2cccc(C(=O)O)c2)o1 | n | n | n | n | n | n | x
O=C(Cc1ccc(S(=O)(=O)N2CCOCC2)s1)Oc1ccc(F)cc1 | n | n | n | n | n | n | x
CCCNC(=O)c1ccc2c(=O)n3c(-c4ccc(C)cc4)csc3nc2c1 | n | n | n | n | n | 46 | n
CCN(C(=O)COn1nnc2ccc(S(=O)(=O)N(C)C)cc21)C1CCS(=O)(=O)C1 (configuration not stated) | x | n | n | n | n | x | x
CC(C)c1onc(C(=O)NCc2cccs2)c1[N+](=O)[O-] | n | n | n | n | n | 41 | n
CCCCOC(=O)CSC1=C(C#N)C(c2ccccc2OCC)C(C#N)C(=O)N1 (configuration not stated) | n | n | n | n | n | n | x
CC(C)C(=O)N(c1cc2sc(=O)oc2c2ccccc12)S(=O)(=O)c1cccs1 | n | n | n | n | n | 85 | 43
Cc1nc2ccccc2c(=O)n1/N=C/c1ccccc1O | n | n | n | n | n | n | x
CCCOc1cccc(-c2nn(-c3ccccc3)cc2/C=C(\C#N)C(=O)NCCCn2ccnc2)c1 | n | n | n | n | n | n | x
COc1cc(/C=C/C(=O)OCC(=O)NCC(=O)Nc2cccc(C)c2C)ccc1OC(F)F | x | n | n | n | n | x | x
CN1CCC(N(C)C(=O)c2ccc(Cl)c(S(=O)(=O)N3CCOCC3)c2)CC1 | x | n | x | x | x | x | x
SMILES | EBNA-1 inhibitor | Apaf1 inhib | ZTA counter | procasp7 counter | proCasp3 act | GSTO1 inh | GSTO1 inh conf | others
CCOC(=O)C1CCCN(C(=O)C2c3ccccc3Oc3ccccc32)C1 (configuration not stated) | n | n | n | n | n | 46 | n
COc1ccc(NC(=O)CNCc2ccc(Cl)cc2)cc1S(=O)(=O)N1CCOCC1 | x | n | x | n | n | x | x
Cc1[nH][nH]c(=O)c1C(c1ccc(-c2ccccc2C(=O)O)o1)c1c(C)[nH][nH]c1=O | n | x | n | n | n | 70 | n
CCN(c1ccccc1)S(=O)(=O)c1ccc(Cl)c(NC(=O)COC(=O)c2cc(O)c3ccccc3c2O)c1 | n | 48 | n | n | n | 51 | n
Cc1ccc(SCc2cn3c(C)cc(C)nc3n2)cc1 | n | n | n | n | n | n | x
Cc1nc2c(ccc3nc(NC(=O)C4CC4)sc32)s1 | n | n | n | n | n | n | x
CCOC(=O)C1=C(C)N(c2ccccc2)C(=O)/C1=C\c1ccc(O)c(OC)c1 | n | n | n | n | n | 62 | n
COc1cccc(-n2nnc3c(=O)n(CC(=O)N4CCC(Cc5ccccc5)CC4)cnc32)c1 | n | n | n | n | n | 39 | n
COc1ccccc1CNc1ccc(N2CCCCC2)cc1 | n | n | n | n | n | 51 | n
Cc1ccc(/C=[N+](\[O-])c2ccc(N(C)C)cc2)c2nsnc12 | x | n | x | x | x | x | x
Cc1cc(OCC(=O)OCC(=O)N(C)C2CCS(=O)(=O)C2)ccc1Cl (configuration not stated) | x | n | x | x | x | x | x
O=C(NCCOc1ccccc1F)C1CC(=O)N(Cc2ccccc2)C1 (configuration not stated) | x | n | x | n | n | x | x
Cc1nn(Cc2ccccc2Cl)c(C)c1C(=O)NCC(c1cccs1)N1CCOCC1 (configuration not stated) | n | n | n | n | n | n | x
Cn1c(=O)c2[nH]c(-c3ccccc3O)nc2n(C)c1=O | n | n | n | n | n | 38 | n
CC(=O)Nc1ccc(NS(=O)(=O)c2ccccc2)c2ccccc12 | n | n | n | n | n | n | x
CCc1cc[n+](-c2nc3ccccc3nc2C(=C=[N-])C#N)cc1 | n | n | n | n | n | 63 | n
Cc1cc([N+](=O)[O-])cc2c1NC(=O)C2(O)N1CCOCC1 (configuration not stated) | n | n | n | n | n | 38 | n
CCCC(C(=O)NCCC(C)C)N(Cc1ccccc1Cl)C(=O)c1snc(C(N)=O)c1N (configuration not stated) | n | n | n | n | n | n | x
O=C(CSc1ccccc1F)NNC(=O)c1ccncc1 | x | n | n | n | n | x | x
O=C(NCCN1CCCC1)c1ccccc1Cl | n | n | n | n | n | n | x
N/C(=N\S(=O)(=O)c1cccs1)c1ccccc1 | n | n | n | n | n | n | x
CCC(=O)NC1=C(Nc2ccc(N)cc2)C(=O)c2ccccc2C1=O | n | n | n | n | n | n | x

Bioassay records deposited in PubChem BioAssay by several laboratories.
